Results from ChEMBL document CHEMBL1124262, “Cardiotonic agents. Synthesis and inotropic activity of a series of isoquinolin-3-ol derivatives” (J Med Chem, 1988).

Tests used:
Canis familiaris [1] = test: 50% increase in contractile force in one to three anesthetized dogs administered intravenously; type: functional; details: Canis lupus familiaris, iv
Procedure, shortened: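 Anesthetized dogs (one to three). Compound is infused iv in three to four stepwise increasing doses, each over 5 min once the previous effect has peaked. Contractile force is recorded with a Walton Brodie strain gauge on the right ventricle. The dose (μg/kg) giving a 50% rise over control CF is read from the dose-response curve, graphically (n < 3) or by linear regression (n ≥ 3).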

Canis familiaris [2] = test: Change in heart contractile force of anaesthetized, open chest dogs following 0.875 mg/kg i.v. administration.; type: functional, Canis lupus familiaris; details: route intravenous
Procedure, shortened: (§1)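 Anesthetized open-chest dogs, one drug per animal. Compound is in DMF diluted to 10% in saline, or given as the HCl salt in saline. It is infused into the femoral vein by pump at 0.58-2.2 mL/min in 3-4 stepwise cumulative doses, each over 5 min after the prior peak. Readings are CF by right-ventricle strain gauge, dP/dtmax by Millar LV catheter, HR by cardiotachometer and MAP from femoral artery, as % change from predrug control.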

Canis familiaris [3] = test: Percent change in mean arterial blood pressure (MAP) in anesthetized open chest dogs iv administration at 0.875 mg/kg; type: functional, Canis lupus familiaris; procedure, shortened: as §1
Canis familiaris [4] = test: Change in left ventricular pressure of anaesthetized, open chest dogs following 0.875 mg/kg i.v. administration.; type: functional, Canis lupus familiaris, Heart left ventricle; details: route intravenous; procedure, shortened: as §1
Canis familiaris [5] = test: Percent change in heart rate (HR) in anesthetized open chest dogs after a iv dose of 0.875 mg/kg; type: functional, Canis lupus familiaris; procedure, shortened: as §1
Phosphodiesterase 3 = Phosphodiesterase 3 (Homo sapiens, UniProt Q14432+Q13370); test: Inhibition of phosphodiesterase fraction III in anesthetized open chest dogs; type: functional, Canis lupus familiaris; details: target entry is the homologue from another species
Procedure, shortened: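 Enzyme is dog heart PDE-III, the third DEAE-cellulose fraction eluted at 800 mM sodium acetate. Compounds are tested at 0.01–1000 μM with 0.25 μM cAMP containing [³H]cAMP, in 0.05 M Tris-HCl pH 7.4 with 5 mM MgCl2. The reaction is stopped by heat, then snake venom converts product to adenosine. [³H]adenosine is counted by scintillation after Dowex separation. IC50 comes from ≥2 determinations, each in duplicate.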

Canis familiaris [6] = test: Change in heart rate of anaesthetized, open chest dogs following 0.875 mg/kg i.v. administration.; type: functional, Canis lupus familiaris; details: route intravenous; procedure, shortened: as §1
Canis familiaris [7] = test: Percent change in heart rate (HR) in anesthetized open chest dogs after a iv dose of 10 mg/kg; type: functional, Canis lupus familiaris; procedure, shortened: as §1
Canis familiaris [8] = test: Percent change in left ventricular pressure (dP/dtmax) in anesthetized dog after iv administration at 10 mg/kg; type: functional, Canis lupus familiaris, Heart left ventricle; procedure, shortened: as §1
Canis familiaris [9] = test: Percent increase in contractile force (CF) in anesthetized open-chest dogs id administration of 10 mg/kg; type: functional, Canis lupus familiaris; details: route intraduodenal
Procedure, shortened: (§2)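 Anesthetized open-chest dogs. A 10-mL bolus is injected into the duodenum through a catheter placed 2 cm distal to the pylorus. Contractile force is measured with a Walton Brodie strain gauge sutured to the right ventricle, at a baseline tension of 100 g, and monitored continuously. Results are given as % increase from predrug control against cumulative dose.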

Canis familiaris [10] = test: Percent change in mean arterial blood pressure (MAP) in anesthetized open chest dogs iv administration at 10 mg/kg; type: functional, Canis lupus familiaris; procedure, shortened: as §1
Canis familiaris [11] = test: Percent change in mean arterial blood pressure (MAP) in anesthetized open chest dogs iv administration at 0.8750 mg/kg; type: functional, Canis lupus familiaris; details: dose 0.875 mg/kg; procedure, shortened: as §1
Canis familiaris [12] = test: Percent change in heart rate (HR) in anesthetized open chest dogs after a iv dose of 0.925 mg/kg; type: functional, Canis lupus familiaris; procedure, shortened: as §1
Canis familiaris [13] = test: Percent increase in contractile force (CF) in anesthetized open-chest dogs iv administration of 0.925 mg/kg; type: functional, Canis lupus familiaris
Procedure, shortened: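 Anesthetized open-chest dogs. After a right thoracotomy, contractile force was recorded by a Walton Brodie strain gauge sutured to the right ventricle at 100 g baseline tension. Compound was given iv by infusion pump into a femoral vein, one drug per animal, in three to four stepwise increasing doses. Each dose ran over 5 min, starting once the previous dose's effect peaked. Values are % increase over predrug control vs cumulative mg/kg dose.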

Canis familiaris [14] = test: Percent change in mean arterial blood pressure (MAP) in anesthetized open chest dogs iv administration at 0.9250 mg/kg; type: functional, Canis lupus familiaris; details: dose 0.925 mg/kg; procedure, shortened: as §1
Canis familiaris [15] = test: Percent change in left ventricular pressure (dP/dtmax) in anesthetized dog after iv administration at 0.925 mg/kg; type: functional, Canis lupus familiaris, Heart left ventricle; procedure, shortened: as §1
Canis familiaris [16] = test: Percent change in heart rate (HR) in anesthetized open chest dogs after a iv dose of 1 mg/kg; type: functional, Canis lupus familiaris; procedure, shortened: as §1
Canis familiaris [17] = test: Percent change in mean arterial blood pressure (MAP) in anesthetized open chest dogs iv administration at 1 mg/kg; type: functional, Canis lupus familiaris; procedure, shortened: as §1
Canis familiaris [18] = test: Contractile force in anesthetized open chest dogs id administration 1.00 mg/kg; type: functional, Canis lupus familiaris; details: route intraduodenal; procedure, shortened: as §2
Canis familiaris [19] = test: Percent increase in left ventricular pressure (dP/dtmax) of anesthetized dog after id administration at 1 mg/kg; type: functional, Canis lupus familiaris, Heart left ventricle; details: route intraduodenal
Procedure, shortened: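 Anesthetized open-chest dogs. Left ventricular pressure was measured by Millar catheter and dP/dtmax derived. Compound was given as a 10-mL bolus into the duodenum through a catheter placed 2 cm distal to the pylorus via flank incision. Dissolved in DMF diluted to 10% in saline, or as HCl salt in saline. Response is % change over predrug control, monitored continuously.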

IC50 (Phosphodiesterase 3) [µM] | Compound | ED50 (Canis familiaris [1]) [mg/kg] | Increase (Canis familiaris [2]) [%] | Change (Canis familiaris [3]) [%] | Increase (Canis familiaris [4]) [%] | Change (Canis familiaris [5]) [%] | Change (Canis familiaris [6]) [%] | Change (Canis familiaris [7]) [%] | Increase (Canis familiaris [8]) [%] | Increase (Canis familiaris [9]) [%] | Change (Canis familiaris [10]) [%] | Change (Canis familiaris [11]) [%] | Change (Canis familiaris [12]) [%] | Increase (Canis familiaris [13]) [%] | Change (Canis familiaris [14]) [%] | Increase (Canis familiaris [15]) [%] | Change (Canis familiaris [16]) [%] | Change (Canis familiaris [17]) [%] | Increase (Canis familiaris [18]) [%] | Increase (Canis familiaris [19]) [%]
80 | COc1cc(OC)c2c(C)nc(O)cc2c1 | 0.375 | 91 | -18 | 62 | 13 |  |  |  |  |  |  |  |  |  |  |  |  |  | 
35 | COC(=O)CCc1c(O)nc(C)c2cc(OC)c(OC)cc12 | 0.165 | 140 |  | 78 |  | 34 | 12 | 52 | 105 | -11 | -12 |  |  |  |  |  |  |  | 
160 | COc1ccc2c(C)nc(O)cc2c1 | 0.6 |  |  |  |  |  |  |  |  |  |  | 8 | 65 | 0 | 56 |  |  |  | 
5 | CCCc1c(O)nc(C)c2cc(OC)c(OC)cc12 | 0.125 | 108 |  | 55 |  | 22 |  |  |  |  | 4 |  |  |  |  | 5 | 3 | 20 | 20
